Experimental data taken from ChEMBL document CHEMBL1143369, “Guanidine and 2-aminoimidazoline aromatic derivatives as alpha2-adrenoceptor ligands: searching for structure-activity relationships” (J Med Chem, 2009).
Activity calls are given as the source filed them. The rule behind the calls is not given here.

Legend:
[1] = molecular target: T1, Adrenergic receptor alpha-2 (Homo sapiens, UniProt P08913+P18825+P18089); test: Displacement of [3H]RX821002 from alpha2 adrenoceptor in human prefrontal cortex neural membrane after 30 mins by liquid scintillation spectrometry; type: tissue-based
T1 sequence (P08913 whole entry): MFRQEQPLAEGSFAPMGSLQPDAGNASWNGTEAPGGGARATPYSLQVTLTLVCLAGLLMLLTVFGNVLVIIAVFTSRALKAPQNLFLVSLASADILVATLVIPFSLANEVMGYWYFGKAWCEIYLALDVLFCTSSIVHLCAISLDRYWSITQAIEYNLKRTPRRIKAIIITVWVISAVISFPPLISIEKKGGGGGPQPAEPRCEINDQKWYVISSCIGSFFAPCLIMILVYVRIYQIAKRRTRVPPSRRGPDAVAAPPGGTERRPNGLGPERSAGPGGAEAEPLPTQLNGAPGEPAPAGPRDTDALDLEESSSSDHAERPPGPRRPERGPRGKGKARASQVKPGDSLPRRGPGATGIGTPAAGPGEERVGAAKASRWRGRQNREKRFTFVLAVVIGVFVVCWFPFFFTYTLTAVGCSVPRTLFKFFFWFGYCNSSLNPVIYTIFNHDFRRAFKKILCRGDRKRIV
T1 sequence (P18825 whole entry): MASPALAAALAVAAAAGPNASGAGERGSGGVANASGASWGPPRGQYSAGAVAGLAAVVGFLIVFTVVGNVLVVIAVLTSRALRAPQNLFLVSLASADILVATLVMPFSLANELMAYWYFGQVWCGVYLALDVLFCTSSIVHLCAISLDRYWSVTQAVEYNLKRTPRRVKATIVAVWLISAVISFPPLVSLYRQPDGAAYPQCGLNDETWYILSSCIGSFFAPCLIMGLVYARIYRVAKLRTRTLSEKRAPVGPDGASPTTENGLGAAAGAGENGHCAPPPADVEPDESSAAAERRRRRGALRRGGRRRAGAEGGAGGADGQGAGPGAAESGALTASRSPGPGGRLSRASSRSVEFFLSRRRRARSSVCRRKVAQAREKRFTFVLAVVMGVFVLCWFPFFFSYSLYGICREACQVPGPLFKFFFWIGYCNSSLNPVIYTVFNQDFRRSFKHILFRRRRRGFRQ
T1 sequence (P18089 whole entry): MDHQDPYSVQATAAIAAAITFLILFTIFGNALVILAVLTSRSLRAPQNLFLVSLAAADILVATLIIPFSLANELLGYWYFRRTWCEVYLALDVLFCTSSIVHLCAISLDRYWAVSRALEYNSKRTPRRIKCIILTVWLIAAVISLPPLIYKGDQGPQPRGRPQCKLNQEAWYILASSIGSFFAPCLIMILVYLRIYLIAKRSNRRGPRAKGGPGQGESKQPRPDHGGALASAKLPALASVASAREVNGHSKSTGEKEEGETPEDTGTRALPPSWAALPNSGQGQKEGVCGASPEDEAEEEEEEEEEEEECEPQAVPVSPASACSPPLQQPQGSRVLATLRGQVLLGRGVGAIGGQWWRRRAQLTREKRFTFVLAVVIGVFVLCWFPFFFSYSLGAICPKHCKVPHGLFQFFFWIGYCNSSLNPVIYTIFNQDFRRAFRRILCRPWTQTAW

[2] = molecular target: T1, Adrenergic receptor alpha-2; test: Agonist activity at alpha2 adrenoceptor in human cortical membrane after 2 hrs by [35S]GTPgammaS binding assay; type: functional, cell membranes
[3] = molecular target: T2, Adrenergic receptor alpha-2 (Homo sapiens) (UniProt P08913+P18825+P18089); test: Intrinsic activity at alpha2 adrenoceptor in human cortical membrane at 0.0001 to 1000 uM after 2 hrs by [35S]GTPgammaS binding assay relative to UK-14304; type: functional, cell membranes
Outline: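 Human postmortem PFC membranes (40 µg protein) incubated 2 h at 30 °C with 0.5 nM [35S]GTPγS in buffer of EGTA, MgCl2, 100 mM NaCl, GDP and Tris-HCl pH 7.4. Compound tested at 8 concentrations (10^-10 to 10^-3 M). Bound label collected by GF/C filtration.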

[4] = molecular target: T2, Adrenergic receptor alpha-2 (Homo sapiens); test: Antagonist activity at alpha2 adrenoceptor in human prefrontal cortex neural membrane at 10 uM assessed as rightwards shift in UK-14304 EC50 by [35S]GTPgammaS binding assay; type: functional, tissue-based
Outline: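 Human postmortem prefrontal cortex P2 membranes (40 µg protein) incubated 120 min at 30 °C with shaking in 0.5 nM [35S]GTPγS, 1 mM EGTA, 3 mM MgCl2, 100 mM NaCl, GDP, Tris-HCl pH 7.4. Nonspecific binding with 10 µM unlabeled GTPγS.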

Rattus norvegicus [5] = test: Antidepressant activity in Sprague-Dawley rat assessed as increase in extracellular noradrenaline level in prefrontal cortex at 100 uM administered locally by microdialysis measured after every 70 mins by HPLC; type: functional
Outline: (§1)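 Male Sprague-Dawley rats (250-300 g), freely moving, with a PFC probe implanted under chloral hydrate 20-24 h earlier. Perfused with aCSF pH 7.4 at 1 µL/min. Drug dissolved in aCSF and reverse-dialysed for 70 min at each step of 1, 10 and 100 µM. Dialysate sampled every 35 min, NA measured by HPLC with amperometric detection at +650 mV. Values are % of mean of 3 basal samples, ANOVA versus aCSF controls.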

Rattus norvegicus [6] = test: Antidepressant activity in Sprague-Dawley rat assessed as increase in extracellular noradrenaline level in prefrontal cortex at 10 mg/kg, ip […] by HPLC; type: functional; settings: route intraperitoneal
Rattus norvegicus [7] = test: Antidepressant activity in Sprague-Dawley rat assessed as increase in extracellular noradrenaline level in prefrontal cortex at 1 to 100 uM administered locally by microdialysis measured after every 70 mins by HPLC; type: functional; outline: as §1
Rattus norvegicus [8] = test: Antidepressant activity in Sprague-Dawley rat assessed as increase in extracellular noradrenaline level in prefrontal cortex at 1 uM administered locally by microdialysis measured after every 70 mins by HPLC; type: functional, organism-based; outline: as §1

Compound | pKi [1] | Activity [4] | EC50 [2] | Emax [3] | Emax (Rattus norvegicus [5]) | Activity (Rattus norvegicus [6]) | Emax (Rattus norvegicus [7]) | Activity (Rattus norvegicus [8])
CCN(C)c1ccc(NC2=NCCN2)cc1 | 7.38 | – | 1.9 µM | 103% | – | – | – | –
CCNc1ccc(NC2=NCCN2)cc1 | 6.75 | – | 59.3 µM | 95% | – | – | – | –
CNc1ccc(NC2=NCCN2)cc1 | 7.27 | – | 61.4 µM | 98% | – | – | – | –
COC1(C2=NCCN2)COc2ccccc2O1 (centres undefined) | 9.04 | – | – | – | – | – | 290% | Active
CCC(CC)c1ccc(NC(=N)N)cc1 | – | – | 38.7 µM | 89% | – | – | – | –

More lines, main results first:

pKi [1] | Activity [4] | Compound | EC50 [2] | Emax [3] | Emax (Rattus norvegicus [5]) | Activity (Rattus norvegicus [6]) | Emax (Rattus norvegicus [7]) | Activity (Rattus norvegicus [8])
6.58 | Active | CCNc1ccc(NC(=N)N)cc1 | – | – | 304% | 161% | – | –
7.12 | – | CCN(C)c1ccc(NC(=N)N)cc1 | 16.2 µM | 92% | – | – | – | –
6.95 | – | CNc1ccc(NC(=N)N)cc1 | 82.3 µM | 87% | – | – | – | –
